TAAR1 ag: agonists of human TAAR1 | activation, % at 3 µM | AID 624467 | CHO RD-HGA16 TAAR1, Fluo-8 calcium fluorescence; vehicle wells 0%, saturating PEA agonist 100% | Q96RJ0 | hit rate 0.99% among 360,000;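 active = activation above the mean activation of all test compounds in the run plus 3 SD, cut at about 38% in these data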
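System: CHO-derived RD-HGA16 cells with stable Gα16 and human TAAR1 / Times: 17-24 h plating, Fluo-8 75 min 37 °C, 30 min RT / Technique: calcium-sensitive Fluo-8 signal, excitation 470-495, emission 515-575 nm / Measure: % activation relative to PEA EC100 response / Benchmarks: DMSO and PEA EC100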
MC4R ag barr: agonists of human melanocortin 4 receptor (MC4R) beta-arrestin. P32245. U2OS MC4R beta-arrestin complementation, luminescence; percent of melanotan II response, DMSO zero. activation, % at 8.9 µM. hit rate 0.98% among 360,000. AID 540308;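 active = activation above a per-plate cutoff, the mean activation of sample wells on that plate plus 3 SD, cut at about 8% in these data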
TAAR1 antag: antagonists of human TAAR1 | CHO RD-HGA16 TAAR1, Fluo-8 calcium fluorescence, antagonist | inhibition, % at 3 µM | hit rate 1.5% among 360,000 | AID 624466;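 active = inhibition above a per-plate cutoff, the mean inhibition of test compounds on that plate plus 3 SD, cut at about 49% in these data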;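 note: 0% = DMSO plus EC80 beta-PEA response and 100% = DMSO alone without agonist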
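Test system – hTAAR1-expressing CHO RD-HGA16 cells, Gα16-coupled · Also added – β-PEA at EC80 concentration, post-compound challenge · Compound – 3 µM, single point · Incubation – dye loading 75 min at 37 °C, then 30 min room temperature · Measured by – Fluo-8 intracellular calcium dye fluorescence, real-time kinetic reads · Benchmarks – vehicle and agonist controls · Replicates – singlicate, one well per test compound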
m5-HT2A agonist: activates the mouse 5-HT2A serotonin receptor | P35363 | CHO-K1 mHTR2A beta-arrestin complementation, luminescence; percent of 30 µM serotonin response | activation, % at 7.6 µM | hit rate 0.66% among 360,000;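 active = activation above a run cutoff, the mean activation of all tested compounds plus 3 SD, cut at about 14% in these data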;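 note: 0% = plate median of compound wells and 100% = 30 µM serotonin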
B2AR ag: agonists of human beta-2 adrenergic receptor inducing internalization; P07550; Am2.2-beta2AR cells, FAP receptor internalization, flow cytometry; response, % (test concentration not listed); hit rate 0.43% among 340,000; AID 504454;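 active = response above a set limit, near 3 SD of response in nonfluorescent compounds, cut at about 42% in these data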
Target sequence (P07550 whole entry, looked up): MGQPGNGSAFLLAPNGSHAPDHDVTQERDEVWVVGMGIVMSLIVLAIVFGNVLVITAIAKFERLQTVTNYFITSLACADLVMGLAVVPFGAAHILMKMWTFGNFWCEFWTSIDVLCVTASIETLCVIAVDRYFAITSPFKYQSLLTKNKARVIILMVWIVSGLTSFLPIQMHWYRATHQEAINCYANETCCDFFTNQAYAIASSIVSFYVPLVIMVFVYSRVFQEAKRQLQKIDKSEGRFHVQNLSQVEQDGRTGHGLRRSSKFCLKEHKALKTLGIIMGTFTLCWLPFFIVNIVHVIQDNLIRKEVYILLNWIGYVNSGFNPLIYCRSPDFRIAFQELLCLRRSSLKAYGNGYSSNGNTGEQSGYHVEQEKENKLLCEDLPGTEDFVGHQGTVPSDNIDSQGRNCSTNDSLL
MC4R antagonist: human MC4R antagonism in cAMP assay; MC4R-expressing cells, MTII-stimulated cAMP, LANCE TR-FRET; inhibition, % at 6.5 µM; hit rate 0.48% among 360,000;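 active = inhibition above its plate's cutoff, the mean of tested wells on that plate plus 3 SD, cut at about 29% in these data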;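 note: 0% = Melanotan II alone and 100% = Melanotan II plus saturating MCL0020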
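Test system: U2OS cells stably expressing human melanocortin 4 receptor (MC4R); also added: Melanotan II challenge; compound: 6.5 µM single dose; timing: 30-min compound preincubation, 1-h Melanotan II challenge, 1-h detection, room temperature; signal: Eu-cAMP/anti-cAMP TR-FRET, emission 671 nm; repeats: one well per compound, no replicates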
nonsel antag count: nonselective antagonism, TAAR1 counter-screen | counterscreen cell line, calcium fluorescence, antagonist mode | inhibition, % at 3 µM | shares compounds with TAAR1 antag | hit rate 77% among 2,400; in the data active = inhibition above about 22%;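 note: CHO-Ga16 host cells stimulated with ATP at an EC80 level; 0% = agonist EC80 plus vehicle and 100% = vehicle without agonist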
TAAR1 antag conf: human TAAR1 antagonism, confirmed; inhibition, % at 3 µM; AID 651785; shares compounds with TAAR1 antag; TAAR1-expressing cells, fluorescence antagonist read-out; hit rate 40% among 2,400; in the data active = inhibition above about 49%;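 note: CHO-Ga16 host cells challenged with agonist PEA near its EC80; 0% = agonist at EC80 plus vehicle and 100% = vehicle with no agonist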
Ga16 ag counter: nonselective Ga16 agonist in TAAR1 antagonist counter-screen | shares compounds with TAAR1 antag | Ga16-expressing cells, calcium fluorescence, agonist counterscreen | activation, % at 3 µM | hit rate 18% among 2,400 | AID 651953; in the data active = activation above about 12%;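 note: 0% = vehicle wells and 100% = saturating stimulus response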
TAAR1 ag counter: counter-screen for human TAAR1 antagonists: TAAR1 agonists; hTAAR1 cell line, fluorescence activation, agonist mode; shares compounds with TAAR1 antag; AID 651955; activation, % at 3 µM; hit rate 2% among 2,400; in the data active = activation above about 37%;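 note: CHO cells stably expressing TAAR1 with calcium dye readout; 0% = DMSO vehicle and 100% = full agonist response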
Starred values were filed as active, the others as inactive; / = no result shown. Only some compounds are listed: those with a hit (about 4.3% of all), similar ones and a draw of the others.

SMILES	TAAR1 ag	MC4R ag barr	TAAR1 antag	m5-HT2A agonist	B2AR ag	MC4R antagonist	nonsel antag count	TAAR1 antag conf	Ga16 ag counter	TAAR1 ag counter
COc1ccc(-c2cnc3c(NC=O)cc(-c4ccc(F)cc4)cn23)cc1OC	2	8	-19	4	/	-25	/	/	/	/
Cc1ccc(C2c3[nH]c4ccccc4c3C[C@H]3C(=O)N(c4ccccc4C(=O)N4CCC(C(=O)O)CC4)C(=O)N23)cc1 (some centres not stated)	1	-2	-50	4	-2	1	/	/	/	/
Cc1ccccc1NC(=O)CCN1CCc2ccccc2C1	3	-2	104*	5	-12	12	-6	0	5	9
COc1ccc(Cl)cc1NC(=O)COC(=O)/C=C/c1c(C)nn(C2CCS(=O)(=O)C2)c1Cl (configuration not stated)	16	0	53*	4	12	18	42*	41	13*	13
COc1ccccc1CN(C)C(=O)c1cc(-c2cc(OC)c(OC)c(OC)c2)nc2ccccc12	8	-1	61*	3	3	-4	35*	54*	5	4
C=CCn1c(C)cc(C2=NNC(=NCc3ccccc3)SC2)c1C	2	-1	-14	-5	-4	-12	/	/	/	/
O=C1NC[C@H](Cc2ccccc2)N(CCc2cc(C(F)(F)F)cc(C(F)(F)F)c2)C1=O	-1	/	-21	4	/	/	/	/	/	/
Cc1ccn2c(NCc3ccccc3)c(-c3cccc(SC4CCCCC4)c3)nc2c1	4	-1	48	-7	3	7	/	/	/	/
CC1CCN(S(=O)(=O)c2ccc(NC(=O)c3ccccc3F)cc2)CC1	7	-1	17	-3	1	7	/	/	/	/
O=C(Nc1ccccc1)c1nc[nH]c1C(=O)N1CCc2ccccc2C1	4	2	8	-2	-5	3	/	/	/	/
CN(C1CCCCC1)S(=O)(=O)c1ccc(S(=O)(=O)N(CC(=O)Nc2ccccc2)C2CC2)cc1	5	-1	58*	-4	-1	13	26*	41	9	10
Cc1cc(Br)ccc1NC(=O)c1ccccc1-c1ccccc1	1	-1	57*	-5	-1	9	3	1	2	2
Cc1noc(C)c1C(=O)Nc1nc(-c2ccc([N+](=O)[O-])cc2)cs1	8	-3	57*	-8	14	16	37*	47	10	6
COc1ccc(CCNC(=O)CN(c2cc(OC)ccc2OC)S(=O)(=O)c2ccccc2)cc1	9	0	50*	2	5	20	30*	35	5	4
CC(=O)c1ccc(NC(=O)c2ccc(COc3ccccc3[N+](=O)[O-])o2)cc1	/	3	/	-2	12	0	14	/	4	/
O=C(Nc1cccnc1)c1ccc(Cl)c(S(=O)(=O)N2CCCC2)c1	14	-4	-18	-9	-10	-4	/	/	/	/
CN(C)C(=O)C[C@H]1C[C@@H]2c3cc(NC(=O)NC4CCCC4)ccc3O[C@@H]2[C@@H](CO)O1	0	/	-8	/	/	/	/	/	/	/
COc1ccccc1C(CNC(=O)CCNS(=O)(=O)c1ccc(Br)cc1)N1CCCC1 (configuration not stated)	0	-2	-11	-8	3	0	/	/	/	/
CN(C)S(=O)(=O)c1cccc(NC(=O)c2c[nH]c3ccccc23)c1	34	0	56*	-1	11	7	24*	61*	10	54*
Nc1ncc2c(n1)-c1ccoc1CC2	0	0	-6	4	1	12	/	/	/	/
O=C(CN1c2cccc3cccc(c23)S1(=O)=O)Nc1ccc(F)c(F)c1F	2	2	104*	-5	7	0	9	12	4	5
C[C@@H]1CCCCO[C@H](CN(C)Cc2ccncc2)[C@@H](C)CN([C@H](C)CO)C(=O)c2cc(N(C)C)ccc2O1	0	/	-7	/	/	/	/	/	/	/
Cc1cc(-c2nnc3n2N=C(c2ccccc2)CS3)n[nH]1	1	-2	-20	-1	-13	3	/	/	/	/
COCCNC(=O)c1cc(-c2ccc(-c3ccccc3)cc2)nc2ccccc12	4	0	55*	-12	11	-4	25*	35	6	1
COc1ccc(C2=NOC(COc3ccc4c(C)cc(=O)oc4c3)C2)c(OC)c1 (configuration not stated)	0	-2	-20	-3	20	-16	/	/	/	/
SMILES	TAAR1 ag	MC4R ag barr	TAAR1 antag	m5-HT2A agonist	B2AR ag	MC4R antagonist	nonsel antag count	TAAR1 antag conf	Ga16 ag counter	TAAR1 ag counter
COC(=O)c1ccc(-c2ccc(/C=N/N3C(=O)C4C5C=CC(C6CC56)C4C3=O)o2)cc1 (configuration not stated)	18	0	62*	-3	14	2	27*	41	10	13
CCN(CC(=O)Nc1ccc(NC(C)=O)cc1)C(=O)c1oc2c(ccc3ccccc32)c1C	33	1	64*	2	-2	10	39*	61*	18*	28
CCOc1ccc(N2C(=O)CN(C)C2=S)cc1	7	-2	-1	0	-5	8	/	/	/	/
COc1ccc(CN2CCN(C(c3ccc(F)cc3)c3ccc(F)cc3)CC2)c(OC)c1OC	2	4	56*	-9	15	9	19	29	5	11
CC(=O)Nc1cccc(N/C(N)=N/c2nc(C)cc(C)n2)c1	1	1	-3	-1	-2	2	/	/	/	/
Cc1cc(Cl)ccc1OCC(=O)NNC(=O)C1CCN(c2ncnc3sc(C)c(C)c23)CC1	19	0	78*	10	9	3	39*	52*	14*	21
CC(Oc1ccc(Br)cc1)C(=O)Nc1ccc(S(=O)(=O)Nc2nccs2)cc1 (configuration not stated)	35	-3	36	3	4	-6	/	/	/	/
O=C(Nc1cccc(-c2nc3ccccc3[nH]2)c1)c1ccccn1	9	2	51*	-4	1	6	19	27	5	4
O=C(Nc1nc2ccccc2n1CCN1CCOCC1)c1cn(-c2ccccc2)nc1-c1ccccc1	32	-2	54*	-10	32	-2	31*	50*	16*	14
CC(C)C[C@H](NC(=O)c1nc[nH]c1C(=O)NC(c1ccccc1)c1ccccc1)C(=O)OC(C)(C)C	8	-2	56*	3	13	14	19	31	0	2
CN1CCCCC(NC(=O)COCc2ccccc2)C1=O (configuration not stated)	1	/	-15	/	/	/	/	/	/	/

Screening results (PubChem)
